# Assay results gathered from unrelated publications.
# Lines come from different studies, so protocols differ. pEC50, pKd, pKi: −log10 of the molar value.
# Toll-like receptor 1/2: Toll-like receptor 1/2 (Homo sapiens, UniProt O60603+Q15399)
# Chymotrypsinogen A: Chymotrypsinogen A (Bos taurus, UniProt P00766)
# lecA: PA-I galactophilic lectin (lecA, Pseudomonas aeruginosa, UniProt Q05097)
SMILES,target,observed,action,method,measurement,value
CNc1ccc([N+](=O)[O-])cc1-n1cnc(-c2ccc3ccccc3c2)c1,Toll-like receptor 1/2,reporter gene,agonist,,pEC50,6.38
CCCC[C@H](NC(=O)[C@H](CCC(N)=O)NC(=O)[C@H](CO)NC(=O)C[C@@H](Cc1ccc2ccccc2c1)NC(=O)CCCCCN)C(=O)N[C@@H](CCCBr)B(O)O,Chymotrypsinogen A,enzyme activity,inhibitor,fluorescence,pKi,6.30
O=C(CCn1cc(CN2CCN(c3cc4c(cc3F)c(=O)c(C(=O)O)cn4C3CC3)CC2)nn1)Nc1ccc(S[C@@H]2O[C@H](CO)[C@H](O)[C@H](O)[C@H]2O)cc1,lecA,ligand displacement,,FP,pKi,5.37
Cc1cc(Nc2cc3ncccc3c(N[C@@H]3C[C@H]4CC[C@@H](C3)N4CCC#N)n2)n[nH]1,"Cyclin-dependent kinase 4, with cyclin D1 (CDK4, Homo sapiens, UniProt P11802)",binding,,competition with immobilised ligand,pKd,6.82
CC(C)C[C@H](NC(=O)[C@H](Cc1ccccc1)NC(=O)[C@@H](N)Cc1ccc(O)cc1)C(=O)N[C@@H](Cc1ccccc1)C(=O)N[C@@H](CCCNC(=N)N)C(=O)N1CCC[C@H]1C(=O)N[C@@H](CCCNC(=N)N)C(=O)N[C@@H](CC(N)=O)C(N)=O,"Neuromedin-U receptor 1 (Mus musculus, UniProt O55040)",β-arrestin recruitment,agonist,,pEC50,7.94
CCCC[C@H](NC(=O)[C@H](CCCCN)NC(=O)[C@H](CO)NC(=O)[C@H](CO)NC(=O)OCc1ccccc1)C(=O)N[C@@H](Cc1ccccc1)B(O)O,Chymotrypsinogen A,enzyme activity,inhibitor,fluorescence,pKi,7.74
O=C(Cn1cc(CN2CCN(c3cc4c(cc3F)c(=O)c(C(=O)O)cn4C3CC3)CC2)nn1)Nc1ccc(S[C@@H]2O[C@H](CO)[C@H](O)[C@H](O)[C@H]2O)cc1,lecA,ligand displacement,,FP,pKi,5.42
CNc1ccc(C(F)(F)F)cc1-n1cnc(-c2ccc(C(F)(F)F)cc2)c1,Toll-like receptor 1/2,reporter gene,agonist,,pEC50,6.62
CCn1c(-c2nc3ccc(C(=O)N4CCCC(N)C4)cc3n2C)cc2ccccc21 (centres unmarked),"Muscarinic acetylcholine receptor M2 (CHRM2, Homo sapiens, UniProt P08172)",calcium signal,agonist,,pEC50,< 4.80
CCCC[C@H](NC(=O)[C@H](CCC(N)=O)NC(=O)[C@H](CO)NC(=O)[C@H](Cc1ccccc1)NC(=O)CCCCCN)C(=O)N[C@@H](CCCBr)B1O[C@@H]2C[C@@H]3C[C@@H](C3(C)C)[C@]2(C)O1,Chymotrypsinogen A,enzyme activity,inhibitor,fluorescence,pKi,6.30
CNc1ccc([N+](=O)[O-])cc1-n1cnc(-c2ccc(C#N)cc2)c1,Toll-like receptor 1/2,reporter gene,agonist,,pEC50,6.68
Cc1cnc(-c2ccc(-c3ccc(NC(=O)Nc4c(F)cc(F)cc4F)cc3F)c3c2C(=O)NC3)[nH]1,"Myosin-IIIb (MYO3B, Homo sapiens, UniProt Q8WXR4)",binding,,competition with immobilised ligand,pKd,7.12
NC(=O)C1=CN([C@@H]2O[C@H](COP(=O)(O)OP(=O)(O)OC[C@H]3O[C@@H](n4cnc5c(N)ncnc54)[C@H](O)[C@@H]3O)[C@@H](O)[C@H]2O)C=CC1,"ADH1 (Saccharomyces cerevisiae, UniProt P00330, H16R)",enzyme activity,inhibitor,,pKi,4.92
CNc1ccc(C#N)cc1-n1cnc(-c2ccc([N+](=O)[O-])cc2)c1,Toll-like receptor 1/2,reporter gene,agonist,,pEC50,4.96
